The values below come from ChEMBL document CHEMBL1141187, “New potential anticancer agents based on the anthranilic acid scaffold: synthesis and evaluation of biological activity” (2005).

Common to all, as to assay type: functional
Assay [1] deals with K562. Kind of assay: Antiproliferative activity against human leukemia K562 cell line. Summed up: (§1)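 Part of the NCI ~60 human tumor cell line panel screen. Each compound was tested at five concentrations in 10-fold dilutions from 10^-4 to 10^-8 M. GI50 is read from dose-response curves as the molar concentration giving 50% inhibition of net cell growth, and is also reported as pGI50 (-log molar).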

For assay [2], the system named is MCF7. Put plainly: Antiproliferative activity against human breast cancer MCF7 cell line. Summed up:
as §1

Assay [3] relates to NCI-H23. Put plainly: Antiproliferative activity against human lung NCI-H23 cell line. Summed up: as §1
Assay [4] relates to SN12C. Put plainly: Antiproliferative activity against human renal SN12C cell line. Summed up:
as §1

Assay [5] relates to SW-620. Put plainly: Antiproliferative activity against human colon SW620 cell line. Summed up:
as §1

Assay [6] deals with SF-268. Put plainly: Antiproliferative activity against human CNS SF268 cell line. A digest of the protocol:
as §1

Assay [7] relates to UACC-62. Put plainly: Antiproliferative activity against human melanoma UACC62 cell line. Summed up:
as §1

Broadly, the GI50 is the concentration that inhibits growth by half. A low value points to more potent growth inhibition.

With `O=C(Oc1ccccc1Cl)c1ccccc1Nc1cccc(C(F)(F)F)c1`, the GI50 is 2.69 µM in assay [1]; 33.9 µM in assay [2]; 20 µM in assay [3]; 23.4 µM in assay [4]; 8.13 µM in assay [5]; 20.4 µM in assay [6]. This compound gave a concentration for 50% growth inhibition (GI50) in assay [7] of 17 µM.
With `O=C(Oc1ccc(Cl)cc1)c1ccccc1Nc1ccnc(C(F)(F)F)c1`, the GI50 in assay [1] was 3.63 µM; in assay [2] it was 3.72 µM; in assay [3], 2.82 µM; in assay [4] it was 2.95 µM; in assay [5], 6.61 µM; in assay [6], 4.37 µM. In addition, the GI50 in assay [7] was 2.63 µM.
Turning to `O=C(Oc1ccc(Cl)cc1Cl)c1ccccc1Nc1ccnc(C(F)(F)F)c1`, the GI50 in assay [1] is 3.02 µM; in assay [2], 3.63 µM; in assay [3], 3.55 µM; in assay [4], 3.02 µM; in assay [5], 4.57 µM; in assay [6], 3.09 µM. Moreover, in assay [7], the GI50 was 2.29 µM.
Consider `O=C(Oc1cccnc1)c1ccccc1Nc1ccnc(C(F)(F)F)c1`, for which the GI50 in assay [1] was 0.0427 µM; in assay [2], 0.0457 µM; in assay [3], 0.0363 µM; in assay [4], 0.0708 µM; in assay [5], 0.0407 µM; in assay [6], 0.331 µM. Besides, in assay [7], halving of growth (GI50) required 0.288 µM.
Turning to `O=C(Oc1cccnc1)c1cccnc1Nc1ccnc(C(F)(F)F)c1`, the GI50 in assay [1] was 5.13 µM; in assay [2], 2.69 µM; in assay [3], 6.31 µM; in assay [4] it was 6.46 µM; in assay [5], 5.5 µM; in assay [6], 5.62 µM. For the same compound, the GI50 in assay [7] was 5.75 µM.
As for `O=C(Oc1ccccc1Cl)c1cccnc1Nc1ccnc(C(F)(F)F)c1`, the GI50 in assay [1] is 4.57 µM; in assay [2] it was 3.63 µM; in assay [3], 8.71 µM; in assay [4] it was 4.07 µM; in assay [5], 3.72 µM; in assay [6], 10 µM. The same compound gave a GI50 in assay [7] of 6.17 µM.
As to `O=C(Oc1c(Cl)cc(Cl)cc1Cl)c1ccccc1Nc1ccnc(C(F)(F)F)c1`, the GI50 in assay [1] was 2.4 µM; in assay [2], 4.68 µM; in assay [3], 2.57 µM; in assay [4] it was 3.09 µM; in assay [5] it was 4.57 µM; in assay [6] it was 3.89 µM. In assay [7], this compound showed a concentration for 50% growth inhibition (GI50) of 1.74 µM.
As to `O=C(Oc1ccccc1Cl)c1ccccc1Nc1ccnc(C(F)(F)F)c1`, the GI50 in assay [1] is 0.0513 µM; in assay [2] it was 0.282 µM; in assay [3] it was 0.257 µM; in assay [4], 0.331 µM; in assay [5] it was 0.363 µM; in assay [6], 2.24 µM. For the same compound, in assay [7], growth was halved (GI50) at 0.309 µM.
Regarding `O=C(Oc1cccc(Cl)c1)c1ccccc1Nc1ccnc(C(F)(F)F)c1`, the concentration for 50% growth inhibition (GI50) was 3.24 µM in assay [1]; 4.79 µM in assay [2]; 2.4 µM in assay [3]; 2.95 µM in assay [4]; 4.37 µM in assay [5]; 3.02 µM in assay [6]. This compound also showed a GI50 in assay [7] of 2.04 µM.
For `COc1cccc(OC(=O)c2ccccc2Nc2ccnc(C(F)(F)F)c2)c1`, the GI50 in assay [1] was 0.741 µM; in assay [2], 7.24 µM; in assay [3] it was 2.04 µM; in assay [4] it was 5.37 µM; in assay [5], 4.07 µM; in assay [6], 4.68 µM. For the same compound, in assay [7], the GI50 was 3.09 µM.
